# Data reported in the M2OR odorant receptor database.
# Molecular target: UniProt Q8VG28
# Conditions: stereoisomer not certain
# How it was run: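 Each entry records the cell line, G-protein, co-transfected protein and tags used. Methods varied with the source, often transient luciferase assays in mammalian cell lines. A receptor–molecule pair is called responsive (active) if the original authors judged its signal statistically different from baseline and non-responsive (inactive) otherwise.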
# Chain of UniProt Q8VG28 (Q8VG28 as listed by the source): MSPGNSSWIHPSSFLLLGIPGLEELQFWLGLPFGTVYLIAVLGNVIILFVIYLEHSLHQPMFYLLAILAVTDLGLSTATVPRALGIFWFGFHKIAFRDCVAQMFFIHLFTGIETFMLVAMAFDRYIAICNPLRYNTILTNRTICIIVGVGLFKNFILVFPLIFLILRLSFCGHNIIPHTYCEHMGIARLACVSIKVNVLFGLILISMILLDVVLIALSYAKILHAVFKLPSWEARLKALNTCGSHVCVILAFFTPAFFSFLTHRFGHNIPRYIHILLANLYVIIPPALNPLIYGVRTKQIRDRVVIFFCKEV
compound,measurement,value
O=C(O)CCCCCCCBr,odorant receptor agonist call,active
